Experimental data from ChEMBL document CHEMBL3414513, “Synthesis and biological evaluation of betulonic acid derivatives as antitumor agents” (Eur J Med Chem, 2015).
The source made the active and inactive calls. No cut-off for these calls is given here.

How the values were obtained:
MGC-803 [1] = experiment: Cytotoxicity against human MGC803 cells after 72 hrs by MTT assay; type: functional, cell-based
How it was run: (§1)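 Cancer lines grown in RPMI 1640 with 10% heat-inactivated FBS, 37 °C, 5% CO2. Cells trypsinized at 80-90% confluence, seeded at 2×10^3/well overnight, then given compounds (DMSO stocks diluted in medium) at various concentrations for 72 h at 37 °C. Controls: 0.1% DMSO negative, adriamycin positive. MTT (5 mg/ml) added for 4 h, formazan dissolved in SDS 12 h, A595 read. IC50 from dose-response curves.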

[2] = (§2) Cytotoxicity against human PC3 cells after 72 hrs by MTT assay; type: functional, cell-based; details: PC-3, 72 h
How it was run: as §1, with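 “Cells” for “Cancer lines grown in RPMI 1640 with 10% heat-inactivated FBS, 37 °C, 5% CO2. Cells”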

PC-3 [3] = experiment: as §2; type: functional, cell-based
How it was run: as §1, with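 “Cells” for “Cancer lines grown in RPMI 1640 with 10% heat-inactivated FBS, 37 °C, 5% CO2. Cells”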

Bcap37 [4] = experiment: Cytotoxicity against human Bcap37 cells after 72 hrs by MTT assay; type: functional, cell-based; how it was run: as §1
A-375 [5] = experiment: Cytotoxicity against human A375 cells after 72 hrs by MTT assay; type: functional, cell-based; how it was run: as §1
MCF7 [6] = experiment: Cytotoxicity against human MCF7 cells after 72 hrs by MTT assay; type: functional, cell-based; how it was run: as §1
MGC-803 [7] = experiment: Selectivity index, ratio of IC50 for mouse NIH/3T3 cells to IC50 for human MGC803 cells; type: functional
How it was run: (§3)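 Index is the IC50 in normal NIH3T3 cells divided by the IC50 in each cancer line. […] HCPT and adriamycin were used as positive controls.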

PC-3 [8] = experiment: Selectivity index, ratio of IC50 for mouse NIH/3T3 cells to IC50 for human PC3 cells; type: functional; how it was run: as §3
Bcap37 [9] = experiment: Selectivity index, ratio of IC50 for mouse NIH/3T3 cells to IC50 for human Bcap37 cells; type: functional; how it was run: as §3
A-375 [10] = experiment: Selectivity index, ratio of IC50 for mouse NIH/3T3 cells to IC50 for human A375 cells; type: functional; how it was run: as §3
MCF7 [11] = experiment: Selectivity index, ratio of IC50 for mouse NIH/3T3 cells to IC50 for human MCF7 cells; type: functional; how it was run: as §3
MGC-803 [12] = experiment: Induction of apoptosis in human MGC803 cells at 5 uM after 12 to 48 hrs by acridine orange/ethidium bromide staining-based fluorescence microscopic analysis; type: functional, cell-based
How it was run: (§4)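 MGC-803 cells at 5×10^4 cells/mL were seeded in 6-well plates. Medium was replaced with fresh medium plus 10% FBS containing compound, 5 µM for 12-48 h. Controls: HCPT 10 µM for 48 h, DMSO. Cells were washed with PBS and the coverslip was inverted onto 20 µL AO/EB stain (100 µg/mL). Fluorescence microscopy scored live, early apoptotic, late apoptotic and necrotic nuclei.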

MGC-803 [13] = experiment: Induction of apoptosis in human MGC803 cells assessed as necrotic cells at 5 uM after 12 to 48 hrs by acridine orange/ethidium bromide staining-based fluorescence microscopic analysis; type: functional, cell-based; how it was run: as §4
MGC-803 [14] = experiment: Induction of apoptosis in human MGC803 cells assessed as appearance of compact condensed and crescent shaped cells at 5 uM after 12 to 48 hrs by Hoechst 33258 staining-based fluorescence microscopic analysis; type: functional, cell-based
How it was run: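 MGC-803 cells (5×10^4 cells/mL, 6-well plates) were treated at 5 µmol/L for 12-48 h in fresh medium with 10% FBS. Controls: HCPT 10 µM for 48 h, DMSO. Cells were fixed in 4% paraformaldehyde for 10 min and stained with Hoechst 33258 for 5 min. Fluorescence microscopy used 350 nm excitation and 460 nm emission.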

MGC-803 [15] = experiment: Induction of apoptosis in human MGC803 cells assessed as DNA fragmentation at 5 uM after 12 to 48 hrs by TUNEL assay; type: functional, cell-based
How it was run: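 MGC-803 cells (5×10^4 cells/mL, 6-well) were exposed at 5 µM for 12-48 h. Controls: HCPT 10 µM for 48 h, DMSO. Colorimetric TUNEL: fixed in 4% paraformaldehyde 40 min, permeabilized on ice, endogenous peroxidase quenched with 0.3% H2O2/methanol 20 min. Then TdT plus biotin-dUTP 60 min at 37 °C, streptavidin-HRP 30 min, DAB 10 min. Brown precipitate scored by light microscopy.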

MGC-803 [16] = experiment: Induction of apoptosis in human MGC803 cells assessed as apoptosis ratio at 10 uM after 36 hrs by Annexin V-FITC/propidium iodide staining-based flow cytometric analysis; type: functional
How it was run: (§5)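 MGC-803 cells were treated at 10 µM, with 36 h among the time points; HCPT 10 µM served as positive control. Cells at 1×10^6/mL were washed in cold PBS and resuspended in 500 µL binding buffer. Staining used 5 µL Annexin V-FITC plus 5 µL PI for 20 min in the dark, then flow cytometry. Apoptosis ratio is early plus late apoptotic quadrants.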

MGC-803 [17] = experiment: Induction of apoptosis in human MGC803 cells at 10 uM by Annexin V-FITC/propidium iodide staining-based flow cytometric analysis; type: functional, cell-based; details: TDE = time-dependent effect; how it was run: as §5
[18] = Upregulation of p53 expression in human MGC803 cells at 2.5 to 10 uM after 12 hrs by Western blot analysis; type: functional, cell-based; details: MGC-803
How it was run: (§6)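 MGC-803 cells were treated at 2.5, 5 or 10 µM for 12 h, then collected. Western blots were probed with anti-p53 and anti-Bax (1:500 to 1:1000), with β-actin as loading reference.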

[19] = Upregulation of Bax expression in human MGC803 cells at 2.5 to 10 uM after 12 hrs by Western blot analysis; type: functional, cell-based; details: MGC-803; how it was run: as §6
MGC-803 [20] = experiment: Induction of apoptosis in human MGC803 cells assessed as activation of caspase-3 using Ac-[…]-pNA as probe at 2.5 to 10 uM after 12 hrs; type: functional, cell-based
How it was run: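 MGC-803 cells were treated at 2.5, 5 or 10 µM for 12 h. Cells (1×10^6/mL) were washed in cold PBS, lysed on ice for 25 min and spun at 18000 g for 15 min. Supernatant was mixed with reaction buffer and Ac-[…]-pNA and incubated at 37 °C for 2-3 h in the dark. A405 was read against a lysis/reaction buffer blank.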

MGC-803 [21] = experiment: Induction of apoptosis in human MGC803 cells assessed as activation of caspase-9 using Ac-LEHD-pNA as probe at 2.5 to 10 uM after 12 hrs; type: functional, cell-based
How it was run: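 MGC-803 cells were treated at 2.5, 5 or 10 µM for 12 h. Cells were lysed on ice for 25 min and spun at 16000 g for 15 min. Supernatant was mixed with reaction buffer and Ac-LEHD-pNA and incubated at 37 °C for 2-3 h in the dark. A405 was read against a buffer blank.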

Structure (SMILES): C=C(C)[C@@H]1CC[C@]2(C(=O)OCCCCN3CCCCC3)CC[C@]3(C)[C@H](CC[C@@H]4[C@@]5(C)CCC(=O)C(C)(C)[C@@H]5CC[C@]43C)[C@@H]12
- Activity (MGC-803 [1]): Dose-dependent effect
- IC50 (MGC-803 [1]; MGC-803, 72 h): 3.6 µM
- IC50 [2]: 5.6 µM
- Activity (PC-3 [3]): Dose-dependent effect
- Activity (Bcap37 [4]): Dose-dependent effect
- IC50 (Bcap37 [4]; Bcap37, 72 h): 4.2 µM
- Activity (A-375 [5]): Dose-dependent effect
- IC50 (A-375 [5]; A-375, 72 h): 7.8 µM
- Activity (MCF7 [6]): Dose-dependent effect
- IC50 (MCF7 [6]; MCF7, 72 h): 5.2 µM
- Ratio IC50 (MGC-803 [7]): 7.38
- Ratio IC50 (PC-3 [8]): 4.75
- Ratio IC50 (Bcap37 [9]): 6.33
- Ratio IC50 (A-375 [10]): 3.41
- Ratio IC50 (MCF7 [11]): 5.11
- Activity (MGC-803 [12]): Active
- Activity (MGC-803 [13]): inactive
- Activity (MGC-803 [14]): Active
- Activity (MGC-803 [15]): Active
- Activity (MGC-803 [16]): 28.33%
- Activity (MGC-803 [17]): tde
- Activity [18]: Active
- Activity [19]: Active
- Activity (MGC-803 [20]): Active
- Activity (MGC-803 [21]): Active
